Assay [1] concerns HUVE12. Description: Reversal of hydrogen peroxide-induced LDH activity in human HUVE12 cells. The class given is functional, cell-based. The method, boiled down: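 HUVE-12 cells pretreated 30 min with compound (0.1–10.0 µM) or 0.02% DMSO vehicle, then 1 mM H2O2 for 24 h at 37 °C. Medium sampled before harvest; LDH activity measured by colorimetric kit as a marker of cell injury. Average of three experiments.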

In assay [2] the test system is HUVE12. Description: Protection against hydrogen peroxide-induced apoptosis in human HUVE12 cells. The class given is functional, cell-based. Summed up: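 HUVE-12 cells in DMEM with 10% newborn calf serum at 37 °C, 5% CO2. Pretreated 30 min with compound (0.1, 1.0, 10.0 µM; also 0.1–10.0 µM series) or 0.02% DMSO vehicle, then 1 mM H2O2 for 24 h. Trypsinized, fixed in 70% ice-cold ethanol, stained with PI/RNase A 15 min at 37 °C; apoptosis by flow cytometry. Three independent experiments.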

Activity calls are given as the source filed them. The rule behind the calls is not given here.

On to `CCCCCCCCCOc1ccc(-c2coc3cc(OC(F)F)cc(OCCCCCCCCC)c3c2=O)cc1`, for which the result with HUVE12 [1] was Active.
With `CCCCCCCCOc1ccc(-c2coc3cc(OC(F)F)cc(OCCCCCCCC)c3c2=O)cc1`, in the assay on HUVE12 [1], the outcome was Active.
Still for that read-out and setting: the result for `O=c1c(-c2ccc(OC(F)F)cc2)coc2cc(OC(F)F)cc(O)c12` reads “Active”; that for `CCOc1ccc(-c2coc3cc(OC(F)F)cc(OCC)c3c2=O)cc1`, “Active”; that for `O=c1c(-c2ccc(O)cc2)coc2cc(OC(F)F)cc(O)c12`, “Active”.
Consider `O=c1c(-c2ccc(O)cc2)coc2cc(O)cc(O)c12`, for which the result in the assay with HUVE12 [1] was Active.
Still for that read-out and setting: the result for `O=c1c(-c2ccc(OCc3ccccc3)cc2)coc2cc(OC(F)F)cc(OCc3ccccc3)c12` reads “Active”.
As to `CC(C)C/C=C/Oc1ccc(-c2coc3cc(OC(F)F)cc(O/C=C/CC(C)C)c3c2=O)cc1`, the result in the assay on HUVE12 [1] was Active.
Turning to `COc1ccc(-c2coc3cc(OC(F)F)cc(OC)c3c2=O)cc1`, the outcome in the assay with HUVE12 [2] and in the assay with HUVE12 [1] was Active.
Turning to `CCCOc1ccc(-c2coc3cc(OC(F)F)cc(OCCC)c3c2=O)cc1`, the outcome in the assay with HUVE12 [1] was Active.
The same measure, in the same setting: the result for `CCCCCCCOc1ccc(-c2coc3cc(OC(F)F)cc(OCCCCCCC)c3c2=O)cc1` reads “Active”.

The record behind these values is ChEMBL document CHEMBL1140812, “Synthesis of genistein derivatives and determination of their protective effects against vascular endothelial cell damages caused by hydrogen peroxide” (Bioorg Med Chem Lett, 2008).
